Activity calls are given as the source filed them. The rule behind the calls is not given here.
Tests used:
[1] = Inhibition of TNF-alpha induced NF-kappaB activation in human A549 cells after 7 hrs by Bright-Glo luciferase reporter gene assay; format: cell-based; conditions: Homo sapiens, A549, 7 h; read-out: IC50
Summary of the method: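 A549 cells transiently cotransfected with an NF-κB-Luc reporter and stimulated with TNF-α. Luciferase read-out of inhibition gives IC50, the mean of at least three independent experiments each with triplicates.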

[2] = target: Inhibitor of NF-kappa-B kinase alpha/beta (Homo sapiens) (UniProt O14920+O15111); experiment: Inhibition of IKKalpha/beta phosphorylation in human A549 cells up to 20 uM after 24 hrs by Western blot analysis; format: cell-based
Summary of the method: (§1)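 A549 cells exposed to 5, 10 and 20 µM for 24 h. Western blots probed for NF-κB, p-IκBα, IκBα and p-IKKα/β, with GAPDH as internal control. Three experiments, representative blot shown.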

[3] = system: A549; experiment: Reduction in IkappaBalpha level in human A549 cells up to 20 uM after 24 hrs by Western blot analysis; format: functional, cell-based; summary of the method: as §1
[4] = Selectivity ratio of IC50 for cisplatin-resistant human SKOV3/DDP cells to IC50 for cisplatin sensitive human SKOV3 cells; format: functional
Summary of the method: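 IC50 determined in resistant SK-OV-3/CDDP cells divided by IC50 in parental SK-OV-3 cells. Each IC50 by MTT, three separate experiments each in triplicate.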

[5] = system: A549; experiment: Induction of apoptosis in human A549 cells after 24 hrs by annexin V-FITC/propidium iodide staining-based flow cytometry analysis; format: functional, cell-based
Summary of the method: (§2)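 A549 cells treated at 5, 10 and 20 µM for 24 h, then harvested and stained with Annexin V-FITC and PI. Flow cytometry quadrants: Q1 necrotic, Q2 late apoptotic/necrotic, Q3 early apoptotic, Q4 living. Performed three times.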

[6] = system: A549; experiment: Induction of apoptosis in human A549 cells assessed as necrotic apoptotic cells at 10 uM after 24 hrs by annexin V-FITC/propidium iodide staining-based flow cytometry analysis (reference value: 0.520%); format: functional; summary of the method: as §2
[7] = system: A549; experiment: Induction of apoptosis in human A549 cells assessed as necrotic apoptotic cells at 20 uM after 24 hrs by annexin V-FITC/propidium iodide staining-based flow cytometry analysis (reference value: 0.520%); format: functional; summary of the method: as §2
[8] = system: A549; experiment: Cell cycle arrest in human A549 cells assessed as accumulation at G1 phase at 5 uM after 24 hrs by propidium iodide staining based flow cytometry (reference value: 47.0%); format: functional
[9] = system: A549; experiment: Antimigratory activity against human A549 cells after 24 hrs by crystal violet staining based fluorescence microscopic analysis; format: functional, cell-based
Summary of the method: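 Transwell migration of A549 cells incubated at 5, 10 and 20 µM for 24 h. Performed three times, representative images shown.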

[10] = system: A549; experiment: Induction of mitochondrial membrane potential loss in human A549 cells at 5 to 20 uM after 24 hrs by JC-1 staining-based fluorescence microscopic analysis; format: functional, cell-based
Summary of the method: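 A549 cells treated at 5, 10 and 20 µM for 24 h, then loaded with JC-1 probe for 30 min. Red J-aggregate and green J-monomer fluorescence viewed by fluorescence microscopy. Three experiments.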

- IC50 [1]: 970 nM
- inhibition [2]: Active
Structure (SMILES): CCOP(=O)(OCC)C(Nc1ccc(CC(=O)NCCCCNC(=O)[C@@]2(C)CC[C@]3(C)CC[C@]4(C)C(=CC(=O)[C@@H]5[C@@]6(C)CC[C@H](OC(C)=O)C(C)(C)[C@@H]6CC[C@]54C)[C@@H]3C2)cc1)c1ccc(F)cc1 (stereo not given in full)
- Activity [3]: Active
- Ratio IC50 [4]: 0.92
- Activity [5]: Dose-dependent effect
- Activity [6]: 0.386%
- Activity [7]: 0.509%
- Activity [8]: 59.91%
- Activity [9]: Dose-dependent effect
- Activity [10]: Active

From ChEMBL document CHEMBL4382268, “Glycyrrhetinic acid derivatives containing aminophosphonate ester species as multidrug resistance reversers that block the NF-κB pathway and cell proliferation” (Bioorg Med Chem Lett, 2018)
